# Source: PubChem
# CHO parental Ca: counter-screen for OX1R antagonists: effect in parental CHO cells. parental CHO-K1, ATP-induced calcium, Fluo-8 fluorescence. inhibition, % at 5.6 µM. hit rate 0.63% among 330,000. AID 463079;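 active = inhibition above that plate's mean sample inhibition plus 3 SD, cut at about 26% in these data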;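 also: 0% = ATP-challenged DMSO wells and 100% = DMSO wells without ATP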
#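 Test system: untransfected parental CHO cell line. Compound: one dose, 5.6 µM nominal. Detection: intracellular calcium via Fluo-8 no-wash fluorescent dye. Measure: % inhibition. Benchmarks: ATP-challenged DMSO wells low, unchallenged DMSO wells high.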
# OX1R antag-1: antagonists of human orexin 1 receptor. hit rate 0.43% among 330,000. CHO/OX1R cells, Fluo-8 calcium fluorescence, orexin A. AID 434989. inhibition, % at 5 µM. O43613;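 active = inhibition above its plate's threshold, mean inhibition of all tested compounds on the plate plus 3 SD, cut at about 37% in these data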;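 also: 0% = orexin A challenge wells and 100% = SB-334867-A antagonist wells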
# Target sequence (O43613 whole entry, looked up): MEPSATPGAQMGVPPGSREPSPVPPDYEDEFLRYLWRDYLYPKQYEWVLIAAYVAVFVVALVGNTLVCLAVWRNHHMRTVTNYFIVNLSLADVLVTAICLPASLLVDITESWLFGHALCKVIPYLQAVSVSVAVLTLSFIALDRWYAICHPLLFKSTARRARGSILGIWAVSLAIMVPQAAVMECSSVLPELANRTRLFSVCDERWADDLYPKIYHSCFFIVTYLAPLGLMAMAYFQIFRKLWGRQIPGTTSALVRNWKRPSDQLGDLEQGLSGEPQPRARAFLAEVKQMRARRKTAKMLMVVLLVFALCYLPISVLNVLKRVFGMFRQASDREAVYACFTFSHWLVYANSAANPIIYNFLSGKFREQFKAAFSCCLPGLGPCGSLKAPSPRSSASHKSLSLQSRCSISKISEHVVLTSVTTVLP
# TAAR1 antagonist: human TAAR1 antagonism; CHO RD-HGA16 TAAR1, Fluo-8 calcium fluorescence, antagonist; Q96RJ0; hit rate 1.5% among 360,000; inhibition, % at 3 µM;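 active = inhibition above a per-plate cutoff, the mean inhibition of test compounds on that plate plus 3 SD, cut at about 49% in these data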;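 also: 0% = DMSO plus EC80 beta-PEA response and 100% = DMSO alone without agonist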
#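 Test system – hTAAR1-expressing CHO RD-HGA16 cells, Gα16-coupled · Also added – β-PEA at EC80 concentration, post-compound challenge · Compound – 3 µM, single point · Incubation – dye loading 75 min at 37 °C, then 30 min room temperature · Measured by – Fluo-8 intracellular calcium dye fluorescence, real-time kinetic reads · Benchmarks – vehicle and agonist controls · Replicates – singlicate, one well per test compound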
# TAAR1 agonist: human TAAR1 agonism; Q96RJ0; CHO RD-HGA16 TAAR1, Fluo-8 calcium fluorescence; vehicle wells 0%, saturating PEA agonist 100%; activation, % at 3 µM; hit rate 0.99% among 360,000; AID 624467;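 active = activation above the mean activation of all test compounds in the run plus 3 SD, cut at about 38% in these data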
#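 System: CHO RD-HGA16 cells carrying human TAAR1 plus Gα16; Incubation: 17-24 h seeding, 75 min 37 °C dye, 30 min RT; Measured by: Fluo-8 fluorescence, 5 s baseline then 140 s kinetic read; Control set: DMSO and PEA EC100; Replication: single well for each compound.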
# GalR3 antagonist: antagonists of human GalR3. O60755. HEK293 GalR3-CNG cAMP membrane potential fluorescence; galR3 body fused to GalR1 C-terminus. inhibition, % at 3 µM. hit rate 0.44% among 360,000. AID 651719;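 active = inhibition above the screen-wide average plus 3 SD, cut at about 13% in these data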;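 also: forskolin and galanin both at EC90 stimulate the cells; cAMP rise reported by CNG channel membrane potential dye signal; 0% = forskolin plus galanin with DMSO and 100% = forskolin alone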
# OX1R antag-2: antagonists of human orexin 1 receptor (OX1R); O43613; hit rate 1.8% among 330,000; inhibition, % at 6.6 µM; OX1R-expressing cells, FRET antagonist read-out; AID 485270; in the data active = inhibition mostly above about 38%, no sharp cut-off; inactive = mostly below about 40%;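 also: 0% = agonist challenge alone and 100% = reference antagonist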
# nonsel antag count: nonselective antagonism, TAAR1 counter-screen. shares compounds with TAAR1 antagonist. counterscreen cell line, calcium fluorescence, antagonist mode. hit rate 77% among 2,400. inhibition, % at 3 µM. AID 651780; in the data active = inhibition above about 22%;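 also: CHO-Ga16 host cells stimulated with ATP at an EC80 level; 0% = agonist EC80 plus vehicle and 100% = vehicle without agonist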
# TAAR1 antag conf: confirmation of human TAAR1 antagonists. shares compounds with TAAR1 antagonist. TAAR1-expressing cells, fluorescence antagonist read-out. inhibition, % at 3 µM. hit rate 40% among 2,400; in the data active = inhibition above about 49%;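 also: CHO-Ga16 host cells challenged with agonist PEA near its EC80; 0% = agonist at EC80 plus vehicle and 100% = vehicle with no agonist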
# Ga16 nonsel ag: nonselective Ga16 agonism, counter-screen; Ga16-expressing cells, calcium fluorescence, agonist counterscreen; activation, % at 3 µM; shares compounds with TAAR1 antagonist; AID 651953; hit rate 18% among 2,400; in the data active = activation above about 12%;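 also: 0% = vehicle wells and 100% = saturating stimulus response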
# TAAR1 ag count: activates human TAAR1 in antagonist counter-screen. AID 651955. shares compounds with TAAR1 antagonist. hit rate 2% among 2,400. activation, % at 3 µM. hTAAR1 cell line, fluorescence activation, agonist mode; in the data active = activation above about 37%;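 also: CHO cells stably expressing TAAR1 with calcium dye readout; 0% = DMSO vehicle and 100% = full agonist response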
# An asterisk follows results filed as active; x = no result given. In the library only some 4.3% were active in any assay of this set; here they are far more common.
SMILES,CHO parental Ca,OX1R antag-1,TAAR1 antagonist,TAAR1 agonist,GalR3 antagonist,OX1R antag-2,nonsel antag count,TAAR1 antag conf,Ga16 nonsel ag,TAAR1 ag count
Cc1ccc(Oc2ccc(S(=O)(=O)Nc3ccc(C(=O)O)cc3)cc2)cc1,-1.6,25.2,-6.7,3.2,-2.1,6.5,x,x,x,x
Cn1cnc2ncnc(Oc3ccc(Br)cc3)c21,x,x,14.3,0.3,-5.2,x,x,x,x,x
CCc1cc2c(-c3ccccc3)cc(=O)oc2c(CN2CCOCC2)c1O,-5.8,-3.1,24.0,12.4,-3.1,8.6,x,x,x,x
CCN(CC)S(=O)(=O)c1ccc(N2CCOCC2)c(NC(=O)c2cccc(C#N)c2)c1,-26.2,-12.9,104.3*,-2.7,0.2,14.2,7.8,2.1,0.1,4.8
COc1ccc(C(=O)Nc2ccc(-c3cn4ccsc4n3)cc2)cc1S(=O)(=O)N1CCOCC1,-3.6,-20.4,62.4*,16.9,0.1,10.4,25.4*,48.6*,6.4,4.2
CCN(CC)S(=O)(=O)c1ccc(N2CCOCC2)c(NC(=O)c2c3c(nc4ccccc24)CCC3)c1,-34.0,-21.8,55.7*,13.1,-9.1,1.6,18.4,35.9,7.1,6.9
O=C(NCc1ccco1)c1cccc(-c2nnc(-c3ccccc3)o2)c1,-9.6,-13.4,61.7*,10.8,-3.8,44.4,22.0*,42.3,6.5,9.7
O=C(Nc1ccc(F)cc1)C(c1cccc(F)c1)N1CCN(c2cccc(C(F)(F)F)n2)CC1 (configuration not stated),x,x,18.9,2.6,-5.7,x,x,x,x,x
O=C(CC(C(=O)c1ccccc1)c1ccccc1)c1ccccc1 (configuration not stated),x,x,66.7*,0.9,-4.8,x,22.7*,40.1,6.0,2.0
O=C(Nc1cccnc1)c1cc(-c2cccc(Br)c2)nc2ccccc12,-21.4,-25.9,65.4*,2.1,4.2,34.7,26.7*,46.8,5.5,4.6
Cc1cccn2c(=O)c3cc(C(=O)NC4CCCC4)n(C)c3nc12,-22.5,-27.9,-5.7,1.1,0.7,22.6,x,x,x,x
CN(C)C1=NCCN1CCC1CCCCC1,-4.8,-10.3,-14.3,1.2,-1.9,18.5,x,x,x,x
COc1ccc2nc(C)cc(SCC(=O)NNC(=O)COc3cccc4ccccc34)c2c1,-16.1,13.8,71.1*,19.2,-4.0,71.0*,45.7*,56.0*,9.4,8.0
CCN1C(=O)c2cccc3c(S(=O)(=O)N(C(=O)c4cccnc4)c4ccc(OC)cc4)ccc1c23,-15.7,-25.2,67.5*,14.4,-6.6,18.0,31.3*,54.4*,7.8,9.0
C=CC[C@@H](CC(=O)N(CCO)Cc1ccccc1)C(=O)N[C@H](COC(=O)[C@@H](CC=C)Cc1ccc(F)cc1)c1ccccc1,-13.4,13.5,61.0*,14.0,-7.7,15.6,16.6,24.8,14.0*,11.7
COc1ccc(/C=N/n2c(-c3ccco3)nc3ccccc3c2=O)cc1,-15.7,-35.8,13.2,4.8,2.0,27.4,x,x,x,x
Cc1cc(C(=O)COC(=O)Cc2ccc(Br)cc2)c(C)n1C,-8.0,-15.8,0.6,0.0,-2.2,0.5,x,x,x,x
O=C(c1cc(C(=O)NCCc2ccccc2)c(=O)n(CCc2ccccc2)c1)c1cc(Cl)ccc1O,20.6,7.2,65.2*,16.2,-0.8,11.4,38.0*,61.0*,6.5,3.3
Cc1c(-c2cccc(NC(=O)c3cccs3)c2)nc2ncccn12,-8.5,-10.9,0.9,6.8,-1.1,13.6,x,x,x,x
O=C(c1cc(-c2cccnc2)nc2ccccc12)N1CCN(S(=O)(=O)c2cccs2)CC1,-22.1,-16.2,51.4*,17.4,-5.1,-5.1,21.8*,33.6,6.3,5.5
O=C1CCCCC1C(Nc1ccc(Cl)cc1)c1ccccc1 (configuration not stated),-23.9,-7.4,67.8*,11.0,-0.2,21.9,12.6,44.6,6.5,9.8
Nc1nc2c(ncn2[C@@H]2O[C@H](CNC(=O)[C@H](N)Cc3ccccc3)[C@@H](O)[C@H]2O)c(=O)[nH]1,x,x,-3.8,0.3,-2.9,x,x,x,x,x
O=C(CCCNS(=O)(=O)c1cccc2nsnc12)NCc1ccccc1,-10.0,-22.9,7.9,1.3,3.9,28.4,x,x,x,x
Cc1ccc(C(=O)Nc2cccc(C(=O)N/N=C/c3ccc(F)cc3)c2)cc1,-2.9,-16.4,62.5*,11.4,-5.2,18.6,36.9*,53.1*,9.9,11.0
CN(CCO)c1cc(N2CCCCC2)c2nonc2c1[N+](=O)[O-],-6.9,-5.4,-0.5,2.4,7.3,46.9,x,x,x,x
Oc1ccc(N=Nc2ccc3c(c2)OCCO3)c2cccnc12,44.7*,47.9*,83.5*,25.7,-3.2,21.1,31.9*,30.6,3.4,7.5
CCNC(=O)C1(C)CCCN(Cc2ccc(-n3ccnc3)cc2)C1 (configuration not stated),x,x,-17.2,-0.1,-5.5,x,x,x,x,x
